Results published in ChEMBL document CHEMBL3856258, “Phosphonate-based irreversible inhibitors of human γ-glutamyl transpeptidase (GGT). GGsTop is a non-toxic and highly selective inhibitor with critical electrostatic interaction with an active-site residue Lys562 for enhanced inhibitory activity” (Bioorg Med Chem, 2016).
Activity calls are given as the source filed them. The calls are words filed in the database; no cut-off is given here.

How the values were obtained:
[1] = test system: Gamma-glutamyltranspeptidase 1 (Homo sapiens); assay: Inhibition of human wild-type N-terminal truncated GGT expressed in baculovirus infected High Five cells at 1 mM using gamma-Glu-PNA as substrate after 1 min by spectrophotometric method; settings: BTI-TN-5B1-4
[2] = Cytotoxicity against CHL cells assessed as growth rate at 84.5 ug/ml after 24 hrs in absence of S9 fraction by MTT assay relative to control; type: toxicity, cell-based, Cricetulus griseus; settings: chinese hamster, read-out: Activity
Salmonella typhimurium [3] = assay: Genotoxicity in Salmonella typhimurium TA98 assessed as number of revertant colonies per plate at 1667 ug/plate after 20 mins in absence of S9 fraction by Ames test (reference value: 21); type: toxicity, organism-based; settings: salmonella enterica subsp. enterica serovar typhimurium
Salmonella typhimurium [4] = assay: Genotoxicity in Salmonella typhimurium TA100 assessed as number of revertant colonies per plate at 5000 ug/plate after 20 mins in absence of S9 fraction by Ames test (reference value: 123); type: toxicity, organism-based; settings: salmonella enterica subsp. enterica serovar typhimurium
[5] = Cytotoxicity against CHL cells assessed as growth rate at 13.5 ug/ml preincubated for 6 hrs followed by 18 hrs incubation in fresh medium in presence of S9 fraction by MTT assay relative to control; type: toxicity, cell-based, Cricetulus griseus; settings: chinese hamster, read-out: Activity
Salmonella typhimurium [6] = assay: Genotoxicity in Salmonella typhimurium TA98 assessed as number of revertant colonies per plate at 1667 ug/plate after 20 mins in presence of S9 fraction by Ames test (reference value: 26); type: toxicity, organism-based; settings: salmonella enterica subsp. enterica serovar typhimurium
[7] = Cytotoxicity against CHL cells assessed as number of cells with numerical aberrations at 825 ug/ml after 24 hrs by Giemsa staining-based microscopic analysis relative to control; type: toxicity, cell-based, Cricetulus griseus; settings: chinese hamster
Escherichia coli K-12 = assay: Irreversible inhibition of Escherichia coli K-12 SH642 GGT using gamma-Glu-AMC as substrate assessed as association rate constant by […] analysis
Outline: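 GGT was purified from the periplasmic fraction of recombinant E. coli K-12 SH642. Hydrolytic activity was followed with γ-Glu-AMC as substrate. Irreversible inactivation was expressed as kon, the second-order rate constant for the inhibitor–enzyme reaction.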

[8] = Cytotoxicity against CHL cells assessed as number of cells with numerical aberrations at 825 ug/ml preincubated for 6 hrs followed by 18 hrs incubation in fresh medium in presence of S9 fraction by Giemsa-staining-based microscopic analysis relative to control; type: toxicity, cell-based, Cricetulus griseus; settings: chinese hamster
Escherichia coli [9] = assay: Genotoxicity in Escherichia coli WP2uvrA assessed as number of revertant colonies per plate at 556 ug/plate after 20 mins in absence of S9 fraction by Ames test (reference value: 24); type: toxicity; settings: s9, 20 min
[10] = Cytotoxicity against CHL cells assessed as structural aberrations at 825 ug/ml preincubated for 6 hrs followed by 18 hrs incubation in fresh medium in absence of S9 fraction by Giemsa-staining-based microscopic analysis; type: toxicity, cell-based, Cricetulus griseus; settings: chinese hamster
Salmonella typhimurium [11] = assay: Genotoxicity in Salmonella typhimurium TA98 assessed as number of revertant colonies per plate at 5000 ug/plate after 20 mins in presence of S9 fraction by Ames test (reference value: 26); type: toxicity, organism-based; settings: salmonella enterica subsp. enterica serovar typhimurium
Salmonella typhimurium [12] = assay: Genotoxicity in Salmonella typhimurium TA1537 assessed as number of revertant colonies per plate at 61.7 ug/plate after 20 mins in absence of S9 fraction by Ames test (reference value: 9); type: toxicity, organism-based; settings: salmonella enterica subsp. enterica serovar typhimurium
[13] = Cytotoxicity against CHL cells assessed as chromatid gap at 1650 ug/ml after 24 hrs by Giemsa-staining-based microscopic analysis; type: toxicity, cell-based, Cricetulus griseus; settings: chinese hamster
Escherichia coli [14] = assay: Genotoxicity in Escherichia coli WP2uvrA assessed as number of revertant colonies per plate at 5000 ug/plate after 20 mins in absence of S9 fraction by Ames test (reference value: 24); type: toxicity; settings: s9, 20 min
[15] = Cytotoxicity against CHL cells assessed as number of cells with numerical aberrations at 1650 ug/ml after 24 hrs by Giemsa staining-based microscopic analysis relative to control; type: toxicity, cell-based, Cricetulus griseus; settings: chinese hamster
[16] = Cytotoxicity against CHL cells assessed as number of cells with numerical aberrations at 1650 ug/ml preincubated for 6 hrs followed by 18 hrs incubation in fresh medium in absence of S9 fraction by Giemsa-staining-based microscopic analysis relative to control; type: toxicity, cell-based, Cricetulus griseus; settings: chinese hamster
Salmonella typhimurium [17] = assay: Genotoxicity in Salmonella typhimurium TA100 assessed as number of revertant colonies per plate at 61.7 ug/plate after 20 mins in absence of S9 fraction by Ames test (reference value: 123); type: toxicity, organism-based; settings: salmonella enterica subsp. enterica serovar typhimurium
Salmonella typhimurium [18] = assay: Genotoxicity in Salmonella typhimurium TA1535 assessed as number of revertant colonies per plate at 185 ug/plate after 20 mins in absence of S9 fraction by Ames test (reference value: 15); type: toxicity, organism-based; settings: salmonella enterica subsp. enterica serovar typhimurium
[19] = Cytotoxicity against CHL cells assessed as structural aberrations at 825 ug/ml after 24 hrs by Giemsa-staining-based microscopic analysis; type: toxicity, cell-based, Cricetulus griseus; settings: chinese hamster
[20] = Hydrolytic stability of compound in D2O at pH >8.5 by 31P NMR spectroscopy; type: physicochemical
[21] = Cytotoxicity against CHL cells assessed as number of cells with numerical aberrations at 825 ug/ml preincubated for 6 hrs followed by 18 hrs incubation in fresh medium in absence of S9 fraction by Giemsa-staining-based microscopic analysis relative to control; type: toxicity, cell-based, Cricetulus griseus; settings: chinese hamster
Salmonella typhimurium [22] = assay: Genotoxicity in Salmonella typhimurium TA1537 assessed as number of revertant colonies per plate at 185 ug/plate after 20 mins in absence of S9 fraction by Ames test (reference value: 9); type: toxicity, organism-based; settings: salmonella enterica subsp. enterica serovar typhimurium
Salmonella typhimurium [23] = assay: Genotoxicity in Salmonella typhimurium TA1535 assessed as number of revertant colonies per plate at 556 ug/plate after 20 mins in absence of S9 fraction by Ames test (reference value: 15); type: toxicity, organism-based; settings: salmonella enterica subsp. enterica serovar typhimurium
Salmonella typhimurium [24] = assay: Genotoxicity in Salmonella typhimurium TA1535 assessed as number of revertant colonies per plate at 61.7 ug/plate after 20 mins in absence of S9 fraction by Ames test (reference value: 15); type: toxicity, organism-based; settings: salmonella enterica subsp. enterica serovar typhimurium
Escherichia coli [25] = assay: Genotoxicity in Escherichia coli WP2uvrA assessed as number of revertant colonies per plate at 5000 ug/plate after 20 mins in presence of S9 fraction by Ames test (reference value: 26); type: toxicity; settings: s9, 20 min
Salmonella typhimurium [26] = assay: Genotoxicity in Salmonella typhimurium TA100 assessed as number of revertant colonies per plate at 1667 ug/plate after 20 mins in absence of S9 fraction by Ames test (reference value: 123); type: toxicity, organism-based; settings: salmonella enterica subsp. enterica serovar typhimurium
Salmonella typhimurium [27] = assay: Genotoxicity in Salmonella typhimurium TA1537 assessed as number of revertant colonies per plate at 20.6 ug/plate after 20 mins in presence of S9 fraction by Ames test (reference value: 15); type: toxicity, organism-based; settings: salmonella enterica subsp. enterica serovar typhimurium
[28] = Cytotoxicity against CHL cells assessed as chromatid gap at 1650 ug/ml preincubated for 6 hrs followed by 18 hrs incubation in fresh medium in presence of S9 fraction by Giemsa-staining-based microscopic analysis; type: toxicity, cell-based, Cricetulus griseus; settings: chinese hamster
[29] = Cytotoxicity against CHL cells assessed as growth rate at 528 ug/ml after 24 hrs in absence of S9 fraction by MTT assay relative to control; type: toxicity, cell-based, Cricetulus griseus; settings: chinese hamster, read-out: Activity
[30] = Cytotoxicity against CHL cells assessed as growth rate at 528 ug/ml preincubated for 6 hrs followed by 18 hrs incubation in fresh medium in presence of S9 fraction by MTT assay relative to control; type: toxicity, cell-based, Cricetulus griseus; settings: chinese hamster, read-out: Activity
Salmonella typhimurium [31] = assay: Genotoxicity in Salmonella typhimurium TA100 assessed as number of revertant colonies per plate at 185 ug/plate after 20 mins in absence of S9 fraction by Ames test (reference value: 123); type: toxicity, organism-based; settings: salmonella enterica subsp. enterica serovar typhimurium

COP(=O)(CCC(N)C(=O)O)Oc1cccc(CC(=O)O)c1 (configuration not stated)
inhibition [1]: Active
viability at 24 h, 84.5 ug/ml [2]: 101%
Activity (Salmonella typhimurium [3]): 23
Activity (Salmonella typhimurium [4]): 123
viability at 18 h, 13.5 ug/ml [5]: 103%
Activity (Salmonella typhimurium [6]): 29
Activity [7]: 0%
K (Escherichia coli K-12): 150 M⁻¹ s⁻¹
Activity [8]: 1%
Activity (Escherichia coli [9]): 25
Activity [10]: 3%
Activity (Salmonella typhimurium [11]): 27
Activity (Salmonella typhimurium [12]): 12
Activity [13]: 1%
Activity (Escherichia coli [14]): 29
Activity [15]: 0%
Activity [16]: 0%
Activity (Salmonella typhimurium [17]): 148
Activity (Salmonella typhimurium [18]): 12
Activity [19]: 0%
Stability [20]: Unstable
Activity [21]: 0%
Activity (Salmonella typhimurium [22]): 12
Activity (Salmonella typhimurium [23]): 8
Activity (Salmonella typhimurium [24]): 8
Activity (Escherichia coli [25]): 34
Activity (Salmonella typhimurium [26]): 131
Activity (Salmonella typhimurium [27]): 17
Activity [28]: 1%
viability at 24 h, 528 ug/ml [29]: 96%
viability at 18 h, 528 ug/ml [30]: 95.2%
Activity (Salmonella typhimurium [31]): 128
